Bioassay records from PubChem.
MDM2 E3 inh = blocks human Mdm2 ubiquitin ligase activity; cell-based MDM2 ubiquitination luciferase reporter, 2 h; 0 = plate control, 100 = twice control, blank-subtracted; signal enhancement, % at 5 µM; 0.11% of 210,000 active; AID 1230;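 active = signal enhancement of 30% or more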;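 also: luminescence tracks abundance of the self-degrading MDM2-luciferase fusion protein; higher signal means inhibition of MDM2 E3 ligase activity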
Target sequence (Q00987 whole entry, looked up, the tested form may be a part): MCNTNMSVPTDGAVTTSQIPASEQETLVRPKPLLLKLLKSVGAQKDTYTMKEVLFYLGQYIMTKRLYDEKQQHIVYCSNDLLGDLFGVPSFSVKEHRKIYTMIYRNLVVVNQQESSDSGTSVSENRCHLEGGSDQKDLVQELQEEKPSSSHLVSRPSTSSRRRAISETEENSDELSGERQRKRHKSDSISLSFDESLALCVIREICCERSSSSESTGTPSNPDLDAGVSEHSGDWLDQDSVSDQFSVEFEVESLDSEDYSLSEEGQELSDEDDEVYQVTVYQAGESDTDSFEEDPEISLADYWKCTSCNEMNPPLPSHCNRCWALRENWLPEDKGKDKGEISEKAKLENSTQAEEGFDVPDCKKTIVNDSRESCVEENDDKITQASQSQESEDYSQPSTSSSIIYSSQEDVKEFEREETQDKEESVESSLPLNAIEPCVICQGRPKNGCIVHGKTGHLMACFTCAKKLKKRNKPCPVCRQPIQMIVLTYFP
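Buffer or medium: Cells held in DMEM | Assay system: Stable mammalian line carrying autodegrading MDM2–luciferase fusion reporter | Quantity: 2000 cells/well | Times: 4 h settle plus 2 h compound, 37 °C | Doses: One concentration, 5 µM, with 0.2% DMSO | Technique: Luminescence with SteadyLite reagent, 15 min at room temperature | Benchmarks: Plate controls and plate blanks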
Dynein transport = blocks dynein driven cargo transport along microtubules. 3617.4 mouse cells, GR-EGFP nuclear translocation imaging; test concentration mostly 20 µM; stimulated with dexamethasone, 1 µM; stronger effect = lower value. z-score, hits read low. 0.47% of 220,000 active. AID 1381;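 active = plate z-score of nuclear minus cytoplasmic receptor signal below a set negative limit, without overly bright fluorescence or cell loss, cut at about -3.5 in these data, passing the limit was not always enough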;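 also: z-score of nuclear minus cytoplasmic ring GR-EGFP intensity difference per well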
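Schedule: 48 h induction, then 1 h compound, then 30 min agonist, 37 °C. Buffer or medium: tetracycline-free induction medium containing charcoal-stripped FBS. Reagent: 1.0 µM final dexamethasone stimulus. Evaluation: nuclear versus cytoplasmic GR-EGFP signal, averaged per well. Signal: high-content fluorescence imaging after fixation.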
CHOP UPR activ = apoptotic UPR (CHOP) activation | 0.34% of 330,000 active | CHO-CHOP luciferase reporter, luminescence; percent of tunicamycin response over DMSO baseline | activation, % at 10 µM;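 active = at 10 µM dose, activation of 40% or more, normalized to positive control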;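 also: 100% = tunicamycin at 10 µg/mL and 0% = DMSO alone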
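Evaluation: % reporter activation, DMSO baseline versus tunicamycin full activation; System: CHO-CHOP luciferase reporter cell line; Input: 500 cells/well; Incubation: 6 h compound treatment, 37 °C; Measured by: Steady-Glo luciferase luminescence; Dosing: one dose, 10 µM in 0.5% DMSO; Buffer or medium: F12 medium, 10% FBS; Benchmarks: positive tunicamycin 10 µg/mL, negative DMSO alone.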
UPR XBP1 act = adaptive UPR (XBP1) activation | CHO-XBP1 luciferase reporter, IRE1-XBP1 UPR activation, luminescence; percent of tunicamycin response, DMSO as zero | activation, % at 20 µM | 0.33% of 330,000 active;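 active = versus positive control, 20 µM dose yields 30% or more activation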;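 also: 100% = tunicamycin at 10 µg/mL and 0% = DMSO only wells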
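Assay system: IRE1-XBP1 luciferase reporter CHO line. Input: 1000 cells/well. Buffer or medium: F12 with 10% serum. Doses: 20 µM, 1% DMSO. Times: overnight seeding at 37 °C, 6 h compound treatment at 37 °C. Technique: Steady-Glo luciferase glow luminescence, 10 min after reagent addition.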
Mdm2-MdmX inh = inhibitors of human Mdm2/MdmX interaction; O15151+Q00987; 3% of 330,000 active; SaOS-2 split-luciferase Mdm2/MdmX complementation, luminescence; inhibition, % at 8 µM; AID 485346;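 active = inhibition of at least 50% at 8 µM in the primary screen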
Beta2AR agonist = activates human beta-2 adrenergic receptor causing internalization; 0.43% of 340,000 active; AID 504454; P07550; response, % (test concentration not listed); Am2.2-beta2AR cells, FAP receptor internalization, flow cytometry;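 active = response above a set limit, near 3 SD of response in nonfluorescent compounds, cut at about 42% in these data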
Mdm2-MdmX conf = confirmation of human Mdm2/MdmX interaction inhibitors | inhibition, % at 8 µM | Mdm2-MdmX binding, luminescent assay | shares compounds with Mdm2-MdmX inh | AID 489028 | 55% of 10,000 active; in the data active = inhibition above about 40%
FLuc counter = inhibits full-length luciferase, flagging false Mdm2/MdmX hits; shares compounds with Mdm2-MdmX inh; SaOS-2 full-length luciferase counterscreen, luminescence; inhibition, % at 8 µM; 77% of 6,200 active;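 active = mean inhibition at 8 µM reaching about 37%, which flags the compound as non-specific, limit read from the data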;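 also: p53-null SaOS-2 cells with luciferase driven by a doxycycline-inducible promoter; compound on cells about two nights before reading with doxycycline added after day one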
Numbers without * were called inactive; · = no result given. Hits are enriched below; roughly 3.7% of the tested compounds scored in any of these assays.

SMILES	MDM2 E3 inh	Dynein transport	CHOP UPR activ	UPR XBP1 act	Mdm2-MdmX inh	Beta2AR agonist	Mdm2-MdmX conf	FLuc counter
Cc1nc([N+](=O)[O-])c(Sc2nc3ccccc3n2C)n1Cc1ccccc1	-3	-3.4	26	-6	51*	11	27	·
COC(=O)c1ccccc1S(=O)(=O)NNC(=O)Nc1ccccc1	·	·	-5	-8	69*	-4	50*	75*
Cc1ccc2nsnc2c1S(=O)(=O)N(Cc1cc2cccc(C)c2[nH]c1=O)CC1CCCO1 (centres undefined)	-10	-0.69	-2	1	57*	17	47*	85*
CCC(=O)Nc1cccc(C(=O)/C=C/c2ccccc2)c1	-12	-1	11	5	95*	54*	31	34
O=C(COC(=O)CCN1C(=O)C2CC=CCC2C1=O)Nc1ccc([N+](=O)[O-])cc1 (centres undefined)	·	·	1	0	4	7	·	·
COc1ccc(OC)c(C2C3=C(COC3=O)Nc3cc4c(cc32)OCO4)c1 (centres undefined)	-68	0.63	-2	26	55*	38	68*	125*
Cc1ccc(NC(=O)N[C@H](C(=O)O)C(C)C)c(C)c1	-4	-0.73	0	1	26	1	·	·
COc1ccc(C(=O)Nc2nc3ccc(OC)cc3s2)cc1	·	·	7	2	-25	0	·	·
COc1ccc(NC(=O)C2CCCCN2S(=O)(=O)c2ccccc2)cc1S(=O)(=O)N1CCOCC1 (centres undefined)	·	·	·	·	·	2	·	·
O=C(CN1C(=O)c2cccnc2Oc2ccc(Cl)cc21)Nc1ccccc1F	·	·	0	-4	0	4	·	·
Cc1cc(SCC(=O)N/N=C/c2ccc(O)cc2O)nc2ccccc12	·	·	0	-5	74*	-2	73*	32
COc1ccc(/C=N/NC(=O)c2[nH]nc3c2CCc2ccccc2-3)cc1OC	-4	-0.093	2	20	56*	5	68*	74*
Cc1cc(=O)oc2cc(NC(=O)Cc3ccccc3[N+](=O)[O-])ccc12	·	·	3	0	14	2	·	·
Cc1ccc(S(=O)(=O)NCCC(=O)N2CCC(Cc3ccccc3)CC2)cc1	·	·	1	-5	2	0	·	·
COc1ccccc1N1CCNC(C)C1=O (centres undefined)	·	·	1	0	21	6	·	·
Cc1ccc(-n2nc(C)c3c(C)c(CCC(=O)Nc4ccc(CN5CCCC5)cc4)c(C)nc32)cc1	-17	13	4	10	89*	·	50*	25
COC(=O)C1=C(C)NC(C)=C(C(=O)OC)C1c1ccccn1	-11	-0.43	-1	2	33	3	·	·
Brc1ccc(/C=N/Nc2ncnc3c2cnn3Cc2ccccc2)cc1	-15	1	1	17	95*	-3	48*	68*
CC(C)c1nnc(NC(=O)CCS(=O)(=O)Cc2ccccc2)s1	·	·	0	-3	15	7	·	·
Cc1ccc(OCCCC(=O)Nc2nc3ccccc3[nH]2)cc1	6	2	2	0	-1	-16	·	·
O=C1Nc2cc(C(=O)NCCCN3CCCC3)ccc2S/C1=C/c1ccccc1F	·	·	3	-1	58*	9	14	·
COc1ccc(C2CC(c3ccccc3C(F)(F)F)=NN2c2ccc(S(N)(=O)=O)cc2)cc1 (centres undefined)	·	·	4	1	67*	1	62*	70*
Cc1ccc(C2(c3ccc(C)cc3)CC2C(=O)Nc2ccc([N+](=O)[O-])cc2O)cc1 (centres undefined)	-2	-1.2	18	4	96*	18	93*	49*
CCCCCCSc1ccc([C@@H]2[C@H]3C(=O)N(CC)C(=O)[C@H]3[C@]3(C(=O)OC)CCCCN23)cc1OC	·	·	0	-3	20	-1	·	·
CC1(C)CC(=O)C(=Cc2cn(CCC#N)nc2-c2ccc(Cl)cc2)C(=O)C1	5	0.18	0	-5	-11	17	·	·
SMILES	MDM2 E3 inh	Dynein transport	CHOP UPR activ	UPR XBP1 act	Mdm2-MdmX inh	Beta2AR agonist	Mdm2-MdmX conf	FLuc counter
Cc1cc(C=C2C(=O)c3ccccc3C2=O)c(C)n1-c1ccc(C(=O)O)cc1	-8	0.77	-1	1	5	-3	·	·
COc1ccc2c(c1)c(C(=O)N/N=C/c1ccc(Br)cc1)c(C)n2C	-83	-0.2	1	1	56*	8	39	54*
COc1ccc(S(=O)(=O)N(CC(=O)NCc2ccncc2)c2ccc(C)cc2)cc1OC	·	·	0	-2	16	-2	·	·
Cc1ccc(NC(=O)Nc2ncnc3nc[nH]c23)cc1	-16	0.34	5	6	-27	-13	·	·
CN(Cc1ccccc1)C(=O)COC(=O)c1ccc[nH]c1=O	·	·	0	-4	20	5	·	·
O=C(CSc1nc2ccccc2s1)N/N=C/c1ccccc1C(=O)O	-20	-0.38	-1	-3	66*	-2	82*	119*
Cc1ccc(NC(=O)c2ccc(NCCCN3CCC(C)CC3)c([N+](=O)[O-])c2)cc1F	-25	-1.3	1	-1	60*	-4	55*	47*
Cc1ccc(C)c(C(=O)CN2C(=O)c3ccccc3C2=O)c1	·	·	3	1	-1	-3	·	·
COc1ccc(S(=O)(=O)N2CC(C(=O)O)Oc3ccccc32)cc1 (centres undefined)	·	·	-1	-5	-17	-4	·	·
Cc1cccc(-c2nnc(SCC(=O)C(C)(C)C)n2C)c1	-3	-1.5	1	4	-15	-1	·	·
COc1cc2c3c(c1)C(C)=CC(C)(C)N3C(=O)C2=O	0	0.017	2	12	56*	4	26	·
Cn1ncc2c(Nc3ccc(Br)cc3)nc(Nc3ccc(Br)cc3)nc21	-14	1	3	13	60*	4	26	·
CCOC(=O)C1=Nc2ccccc2C1=[N+]=[N-]	-3	-2	-1	-5	51*	0	9	·
CCCNC(=O)c1ccc2c(=O)c(O)c(-c3ccsc3)[nH]c2c1	16	-0.42	1	2	57*	-10	23	·
